Reference: ChEMBL document CHEMBL1177728, “Discovery and optimization of boronic acid based inhibitors of autotaxin” (J Med Chem, 2010)

The compounds below were run against T1, Autotaxin (Homo sapiens, UniProt Q13822) (assay: Inhibition of 6x-histidine-tagged human recombinant ATX expressed in HEK293 cells using bisP-nitrophenyl phosphate as a substrate). Settings: hek293; call rule not given here.
Format: cell-based
With `CC(C)(C)c1ccc(CN2C(=O)S/C(=C\c3ccccc3)C2=O)cc1` the IC50 was “Not Active”.
For `COc1cc(/C=C2\SC(=O)N(Cc3ccc(C(C)(C)C)cc3)C2=O)ccc1OCc1ccccc1`, the IC50 was “Not Active”.
`O=C1S/C(=C\c2ccccc2)C(=O)N1Cc1ccc([N+](=O)[O-])cc1` was tested, and the IC50 was “Not Active”.

Same assay, conditions: read-out: IC50
With `COc1cc(/C=C2\SC(=O)N(Cc3ccc(F)cc3)C2=O)ccc1OCc1ccccc1` the IC50 was 5.87 µM.
`COC(=O)c1ccc(COc2ccc(/C=C3\SC(=O)N(Cc4ccccc4)C3=O)cc2OC)cc1` was tested, and the IC50 was 2.69 µM.
`COC(=O)c1ccc(COc2ccc(/C=C3\SC(=O)N(Cc4ccc(C(C)(C)C)cc4)C3=O)cc2OC)cc1` was tested, and the IC50 was > 100 µM.
For `CC(C)(C)c1ccc(CN2C(=O)S/C(=C\c3ccc(OCc4ccccc4)cc3)C2=O)cc1`, the IC50 was > 100 µM.
With `O=C1S/C(=C\c2ccc(OCc3ccccc3)cc2)C(=O)N1Cc1ccc([N+](=O)[O-])cc1` the IC50 was > 100 µM.
`O=C1S/C(=C\c2ccccc2)C(=O)N1Cc1ccc(F)cc1` was tested, and the IC50 was > 100 µM.
For `COC(=O)c1ccc(COc2ccc(/C=C3\SC(=O)N(Cc4ccc(F)cc4)C3=O)cc2OC)cc1`, the IC50 was > 100 µM.
`COc1cc(/C=C2\SC(=O)N(Cc3ccc([N+](=O)[O-])cc3)C2=O)ccc1OCc1ccccc1` was tested, and the IC50 was > 100 µM.
`COc1cc(/C=C2\SC(=O)N(Cc3ccccc3)C2=O)ccc1OCc1ccccc1` showed an IC50 of 100 µM.
In the case of `O=C1S/C(=C\c2ccccc2)C(=O)N1Cc1ccccc1`, the IC50 is reported as > 100 µM.

What follows are compounds tested against T1, Autotaxin (assay: Inhibition of 6x-histidine-tagged human recombinant ATX expressed in HEK293 cells assessed as residual activity using bisP-nitrophenyl phosphate as a substrate; values are per cent of control). Settings: not given.
Work on `COc1cc(/C=C2\SC(=O)N(Cc3ccc(F)cc3)C2=O)ccc1OCc1ccccc1` yielded a residual activity of 12%.
Compound `COC(=O)c1ccc(COc2ccc(/C=C3\SC(=O)N(Cc4ccccc4)C3=O)cc2OC)cc1` has a residual activity of 24%.

What follows are compounds tested against T1, Autotaxin (assay: Inhibition of 6x-histidine-tagged human recombinant ATX expressed in HEK293 cells assessed as lysophosphatidulcholine release). Settings: not given.
Format: cell-based
Summary of the method: (§1)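 LPC (18:1) choline release: ATX (~40 nM) secreted by transfected HEK293 cells into serum-free medium, TALON-purified, in 50 mM Tris-HCl pH 7.4 with 0.01% Triton X-100. Substrate added as 80 μM LPC with 10 mM MgCl2 and CaCl2, 3 h at 37 C.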
`O=C1S/C(=C\c2cccc(OCc3ccc(B(O)O)cc3)c2)C(=O)N1Cc1ccc(F)cc1` gave an IC50 of 0.0296 µM.
`O=C1S/C(=C\c2ccc(OCc3ccccc3B(O)O)cc2)C(=O)N1Cc1ccc(F)cc1` was tested, and the IC50 was > 5 µM.
`O=C1S/C(=C\c2ccc(OCc3cccc(B(O)O)c3)cc2)C(=O)N1Cc1ccc(F)cc1` showed an IC50 of 0.0283 µM.
For `O=C1S/C(=C\c2cccc(OCc3cccc(B(O)O)c3)c2)C(=O)N1Cc1ccc(F)cc1`, the IC50 was 0.0119 µM.
`O=C1S/C(=C\c2cccc(OCc3ccccc3B(O)O)c2)C(=O)N1Cc1ccc(F)cc1` was tested, and the IC50 was > 5 µM.

What follows are compounds tested against T1, Autotaxin (assay: Inhibition of 6x-histidine-tagged human recombinant ATX expressed in HEK293 cells assessed as lysophosphatidulcholine release at 5 uM). Settings: not given.
Format: cell-based
Summary of the method: as §1, with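 “C. Choline read at 405 nm by choline oxidase/HRP/ABTS with compound-absorbance correction. IC50 over 10 concentrations (0.01–30 μM); inhibition at 5 μM final.” for “C.”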
`COC(=O)c1cccc(CN2C(=O)S/C(=C\c3ccc(OCc4ccc(C(=O)O)cc4)c(OC)c3)C2=O)c1` showed an inhibition of 30%.
In the case of `COc1cc(/C=C2\SC(=O)N(Cc3cccc4ccccc34)C2=O)ccc1OCc1ccc(C(=O)O)cc1`, the inhibition is reported as 13%.
In the case of `COc1cc(/C=C2\SC(=O)N(Cc3ccc(Br)cc3)C2=O)ccc1OCc1ccc(C(=O)O)cc1`, the inhibition is reported as 23%.
With `COc1cc(/C=C2\SC(=O)N(Cc3ccc(Cl)cc3)C2=O)ccc1OCc1ccc(C(=O)O)cc1` the inhibition was 57%.
For `COc1cc(/C=C2\SC(=O)N(CCN3C(=O)c4ccccc4C3=O)C2=O)ccc1OCc1ccc(C(=O)O)cc1`, the inhibition was 0%.
Compound `COc1cc(/C=C2\SC(=O)N(Cc3ccc(F)cc3C(F)(F)F)C2=O)ccc1OCc1ccc(C(=O)O)cc1` has an inhibition of 13%.
In the case of `COc1cc(/C=C2\SC(=O)N(CC(=O)c3ccc(Br)cc3)C2=O)ccc1OCc1ccc(C(=O)O)cc1`, the inhibition is reported as 23%.
Compound `COc1cc(/C=C2\SC(=O)N(Cc3cccc(Br)c3)C2=O)ccc1OCc1ccc(C(=O)O)cc1` has an inhibition of 26%.
In the case of `COc1cc(/C=C2\SC(=O)N(Cc3ccccc3C#N)C2=O)ccc1OCc1ccc(C(=O)O)cc1`, the inhibition is reported as 17%.
For `COc1cc(/C=C2\SC(=O)N(Cc3ccccc3[N+](=O)[O-])C2=O)ccc1OCc1ccc(C(=O)O)cc1`, the inhibition was 38%.
`COc1cc(/C=C2\SC(=O)N(Cc3ccccc3F)C2=O)ccc1OCc1ccc(C(=O)O)cc1` was tested, and the inhibition was 41%.
`COC(=O)c1ccc(CN2C(=O)S/C(=C\c3ccc(OCc4ccc(C(=O)O)cc4)c(OC)c3)C2=O)cc1` was tested, and the inhibition was 31%.
`COc1cc(/C=C2\SC(=O)N(CC(=O)c3ccc([N+](=O)[O-])cc3)C2=O)ccc1OCc1ccc(C(=O)O)cc1` was tested, and the inhibition was 17%.
`COc1cc(/C=C2/SC(=O)N(Cc3c(F)c(F)c(F)c(F)c3F)C2=O)ccc1OCc1ccc(C(=O)O)cc1` gave an inhibition of 10%.
Compound `O=C1S/C(=C\c2cccc(OCc3ccc(B(O)O)cc3)c2)C(=O)N1Cc1ccc(F)cc1` has an inhibition of 100%.
`O=C1S/C(=C\c2ccc(OCc3ccc(B(O)O)cc3)cc2)C(=O)N1Cc1ccc(F)cc1` was tested, and the inhibition was 99%.
`COc1cc(/C=C2\SC(=O)N(Cc3ccncc3)C2=O)ccc1OCc1ccc(C(=O)O)cc1` was tested, and the inhibition was 13%.
For `COc1cc(/C=C2/SC(=O)N(Cc3c(Cl)cccc3Cl)C2=O)ccc1OCc1ccc(C(=O)O)cc1`, the inhibition was 38%.
`COc1cc(/C=C2\SC(=O)N(Cc3cccc(F)c3)C2=O)ccc1OCc1ccc(C(=O)O)cc1` showed an inhibition of 64%.
In the case of `COc1cc(/C=C2\SC(=O)N(Cc3cccnc3)C2=O)ccc1OCc1ccc(C(=O)O)cc1`, the inhibition is reported as 17%.
With `COc1cc(/C=C2\SC(=O)N(Cc3ccc(C(=O)O)cc3[N+](=O)[O-])C2=O)ccc1OCc1ccc(C(=O)O)cc1` the inhibition was 31%.
In the case of `COc1cc(/C=C2\SC(=O)N(Cc3ccc(OC(F)(F)F)cc3)C2=O)ccc1OCc1ccc(C(=O)O)cc1`, the inhibition is reported as 12%.
`COc1cc(/C=C2\SC(=O)N(Cc3cccc(Cl)c3)C2=O)ccc1OCc1ccc(C(=O)O)cc1` was tested, and the inhibition was 29%.
With `O=C1S/C(=C\c2ccc(OCc3ccccc3B(O)O)cc2)C(=O)N1Cc1ccc(F)cc1` the inhibition was 36%.
For `O=C1S/C(=C\c2ccc(OCc3cccc(B(O)O)c3)cc2)C(=O)N1Cc1ccc(F)cc1`, the inhibition was 99%.
Work on `COc1cc(/C=C2\SC(=O)N(Cc3ccccc3C(F)(F)F)C2=O)ccc1OCc1ccc(C(=O)O)cc1` yielded an inhibition of 28%.
`COc1cc(/C=C2\SC(=O)N(Cc3ccc(C#N)cc3)C2=O)ccc1OCc1ccc(C(=O)O)cc1` showed an inhibition of 21%.
`COc1ccc(CN2C(=O)S/C(=C\c3ccc(OCc4ccc(C(=O)O)cc4)c(OC)c3)C2=O)cc1` was tested, and the inhibition was 11%.
In the case of `COc1cc(/C=C2\SC(=O)N(Cc3ccccn3)C2=O)ccc1OCc1ccc(C(=O)O)cc1`, the inhibition is reported as 10%.
`COc1cc(/C=C2\SC(=O)N(Cc3cccc(C#N)c3)C2=O)ccc1OCc1ccc(C(=O)O)cc1` was tested, and the inhibition was 44%.
`O=C1S/C(=C\c2cccc(OCc3cccc(B(O)O)c3)c2)C(=O)N1Cc1ccc(F)cc1` gave an inhibition of 100%.
`COc1cc(/C=C2\SC(=O)N(Cc3ccc(C)cc3)C2=O)ccc1OCc1ccc(C(=O)O)cc1` showed an inhibition of 11%.
In the case of `COc1cc(/C=C2\SC(=O)N(Cc3ccc(F)cc3Br)C2=O)ccc1OCc1ccc(C(=O)O)cc1`, the inhibition is reported as 51%.
With `O=C1S/C(=C\c2cccc(OCc3ccccc3B(O)O)c2)C(=O)N1Cc1ccc(F)cc1` the inhibition was 11%.
In the case of `COc1cc(/C=C2\SC(=O)N(Cc3cccc([N+](=O)[O-])c3)C2=O)ccc1OCc1ccc(C(=O)O)cc1`, the inhibition is reported as 48%.
`COc1cc(/C=C2\SC(=O)N(Cc3ccc(CC(=O)O)cc3)C2=O)ccc1OCc1ccc(C(=O)O)cc1` gave an inhibition of 42%.
With `COc1cc(/C=C2\SC(=O)N(Cc3ccccc3Br)C2=O)ccc1OCc1ccc(C(=O)O)cc1` the inhibition was 72%.
`C=CCN1C(=O)S/C(=C\c2ccc(OCc3ccc(C(=O)O)cc3)c(OC)c2)C1=O` gave an inhibition of 19%.
In the case of `COc1cc(/C=C2\SC(=O)N(C(c3ccccc3)c3ccccc3)C2=O)ccc1OCc1ccc(C(=O)O)cc1`, the inhibition is reported as 4%.
Compound `COc1cc(/C=C2\SC(=O)N(Cc3cccc(C(F)(F)F)c3)C2=O)ccc1OCc1ccc(C(=O)O)cc1` has an inhibition of 46%.
`COc1cc(/C=C2\SC(=O)N(Cc3ccccc3Cl)C2=O)ccc1OCc1ccc(C(=O)O)cc1` was tested, and the inhibition was 57%.
In the case of `CCCCCN1C(=O)S/C(=C\c2ccc(OCc3ccc(C(=O)O)cc3)c(OC)c2)C1=O`, the inhibition is reported as 15%.
With `COc1cccc(CN2C(=O)S/C(=C\c3ccc(OCc4ccc(C(=O)O)cc4)c(OC)c3)C2=O)c1` the inhibition was 20%.
In the case of `COc1cc(/C=C2\SC(=O)N(CC(=O)c3ccc(Cl)cc3)C2=O)ccc1OCc1ccc(C(=O)O)cc1`, the inhibition is reported as 35%.
`COc1cc(/C=C2\SC(=O)N(Cc3ccc(C(F)(F)F)cc3)C2=O)ccc1OCc1ccc(C(=O)O)cc1` showed an inhibition of 32%.
For `COc1cc(/C=C2\SC(=O)N(C(C)c3ccccc3)C2=O)ccc1OCc1ccc(C(=O)O)cc1` (configuration not stated), the inhibition was 5%.
`COc1cc(/C=C2\SC(=O)N(Cc3ccc(C(=O)O)cc3)C2=O)ccc1OCc1ccc(C(=O)O)cc1` gave an inhibition of 49%.
